In PubChem BioAssay AID504382 (The Scripps Research Institute Molecular Screening Center, 2011):
Hit rate of the full screen: of about 2,500 compounds, about 460 (18%) were called active. These entries were drawn from the full list. Unmarked numbers belong to inactive results.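 The calls were made as follows: active = mean activation above a cutoff of low control average plus 3 SD from the earlier screen (cut at about 12% in these data); inactive = the rest.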

experiment: IANBD-channel fluorescence artefacts in buffer – biochemical, artefact control for cardiac RTF calcium sensitizer project, confirmation (AID 504382); conditions: IANBD fluorescence interference counterscreen, EC20 Ca2+, at 7.2 µM, hits give high values, scaled: EC20 calcium 0, EC100 calcium 100
Summary of the method: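 Technique: fluorescence, 480/540 nm / Medium: MOPS-based buffer with KCl, MgCl2, EGTA, NTA, DTT, pH 7.2 / Probe or stimulus: calcium at EC20 level, 0.472 mM final / Repeats: triplicate wells per compound / Times: 15 min compound exposure at 25 °C / Measure: compound fluorescence interference relative to control well signal range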

Structure (SMILES) | fluorescence artifact activation
Cc1ccc(N2C(=O)C3C(C(=O)c4ccccc4)=NN(c4ccccc4)C3C2=O)cc1 (stereo not given) | 5.76%
Cc1cccc(N=Cc2[nH]c3ccc(Br)c(Cl)c3c2O)c1 | 0.01%
CC(C)C(=O)c1cc2c(cc1NC(=O)c1ccccc1)OCCO2 | 0.02%
CCN1C(=O)/C(=C/C=C2\N(CC)c3cc(S(=O)(=O)N(C)C)ccc3N2c2ccccc2)SC1=S | 0.15%
Cc1nnc(NC(=O)CSc2ncnc3c2cnn3-c2ccccc2C)s1 | 2.39%
CCCCCOc1ccc(CN2CCOCC2)cc1Cl | 25.8% (active)
COC(=O)c1ccc(Oc2c(F)c(F)nc(N3CCOCC3)c2F)cc1 | -0.07%
CN(C)/C=C/C(=O)c1ccc(Br)s1 | 0.3%
CCC(=O)N1CCN(c2nc(C)nc3sc(C)c(C)c23)CC1 | 0.08%
Cc1ccccc1NC(=S)Nc1ccc(Br)cc1 | -0.08%
O=C(CN1CCN(c2ccccc2)CC1)Nc1cccc(C(F)(F)F)c1 | 0.02%
CN(C)C(CNC(=O)CSc1nc2ccccc2c(=O)n1Cc1ccco1)c1ccccc1 (stereo not given) | -0.06%
COc1ccc(OC(C)C(=O)Nc2cccc(OC)c2)cc1 (stereo not given) | 0.45%
Cc1ccc(C(=O)NCC(=O)OCC(=O)c2ccc(Cl)s2)cc1 | 77.8% (active)
CCn1c(Cc2ccccc2)nnc1SCC(=O)OC(C)C | 0.3%
C=CCn1c(=O)/c(=C/c2cc(OC)c(OC)c(OC)c2)s/c1=C(/C#N)c1nc2ccccc2n1C | 0.02%
CC(=O)c1cccc(NC(=O)Cn2nc(-c3ccccc3Cl)ccc2=O)c1 | 0.29%
COc1ccc(C(=O)OC/C(O)=C(\C#N)c2nc3ccccc3[nH]2)cc1S(=O)(=O)N1CCOCC1 | 0.13%
O=C1NC(=NCc2ccccc2)S/C1=C\c1ccccc1 | 14.6% (active)
CCCN(CCC)S(=O)(=O)c1ccc(C(=O)OCCN2C(=O)c3cccc4c(N5CCOCC5)ccc(c34)C2=O)cc1 | 4.63%

Structure (SMILES) | fluorescence artifact activation
O=C1c2cccc3c(N4CCCCC4)ccc(c23)C(=O)N1c1ccccc1O | -0.03%
Cc1ccc(OCc2ccc(C(=O)O)o2)cc1C | -0.09%
Fc1ccc(-c2nc3ccncc3[nH]2)cc1 | 1.25%
CCN(CC)c1ccc2c(c1)oc(=O)c1c(Cl)cc(=O)oc12 | 21.4% (active)
Cc1cccc2cc3c(N)c(C(=O)N4CCc5ccccc54)sc3nc12 | -0.06%
O=C(Nc1cccc2c1N(C(=O)c1ccco1)CCC2)c1ccco1 | 5.02%
COc1cccc(N=C2NC(=O)/C(=C/c3cc([N+](=O)[O-])ccc3O)S2)c1 | 0.01%
CCN(CC)c1ccc2oc(=O)c(C)nc2c1 | 124% (active)
COc1ccc(OC)c(NC(=O)CNC(=O)Cn2c(C)cc3ccccc3c2=O)c1 | 1380% (active)
CCOC(=O)c1cc2n(c1N)-c1ccccc1C2=O | 19.5% (active)
COC(=O)CN(c1cc(OC)ccc1OC)S(=O)(=O)c1ccc(OC)c(OC)c1 | 0.04%
COc1ccc(C(=O)/C=C/c2cn(CC(O)CN3CCN(C)CC3)c3ccccc23)cc1OC (stereo not given) | 18.9% (active)
CN(/N=C/c1ccc(O)cc1O)c1ncc(C(F)(F)F)cc1Cl | 0.11%
Cc1ccc(CSc2nnc(SCC(=O)N/N=C/c3ccccc3OCC(=O)O)s2)cc1 | 4.19%
COC(=O)C1CSc2[nH]c(=O)sc2C1c1ccccc1 (stereo not given) | 0.07%
Cc1ccc(S(=O)(=O)NCCCCCC(=O)Nc2ccccc2C)cc1 | 8.11%
CCOc1ccccc1C1C(C#N)=C(N)SC(N)=C1C#N | 0.08%
NS(=O)(=O)c1ccc(NC(=O)COc2ccc(C(=O)c3ccc(F)cc3)cc2)cc1 | 545% (active)
CCOC(=O)C1CCCN(C2=NC(=O)/C(=C/c3ccc(O)c(OC)c3)S2)C1 (stereo not given) | 0.04%
Cc1ccc(CNC(=O)c2cccc3c2C(=O)c2ccc(N4CCCCC4)cc2S3(=O)=O)cc1 | -0.01%

Structure (SMILES) | fluorescence artifact activation
CCCCC1OC23CCCCC2C(C#N)(C#N)C1(C#N)C(=N)O3 (stereo not given) | 3.08%
COCCOC(=O)/C(=C/c1ccc(OC(=O)c2ccccc2)cc1)C(C)=O | 4.54%
CC(C)(ONC(=O)Nc1ccccc1Cl)C(=O)O | 314% (active)
C=CCN1C(=O)C(Cc2cccc(Cl)c2)S/C1=N/N=C/c1ccco1 (stereo not given) | 0.07%
Cc1ccc(NC(=O)C(OC(=O)c2ccc(F)cc2)c2ccccc2)cc1Cl (stereo not given) | -0.03%
COc1cc(CCCN2C(=S)NC[C@@H]2CC2CCCCC2)cc(OC)c1OC | 7.7%
O=C(C1=NN(c2ccccc2)C2C(=O)N(c3ccc(Cl)cc3)C(=O)C12)c1ccccc1 (stereo not given) | -0.02%
COc1cc(OC)cc(-c2c(-c3cccs3)c3cc(-c4ccc(SC)cc4)ccc3n2C)c1 | 5.67%
Cc1ccc(/C=C2/SC(=O)NC2=S)o1 | 6.76%
COC1C/C(=N\O)C2OC(c3ccccc3)OCC2O1 (stereo not given) | 0.43%
O=C1NCCN1c1ncc([N+](=O)[O-])s1 | 4.21%
CN(C)c1ccc(/C=N/NC(=O)c2cnc3ccccc3c2)cc1 | 0.02%
COc1ccc(CNc2oc(COc3ccccc3)nc2C#N)cc1 | 21.9% (active)
O=C(CCc1ccc(S(=O)(=O)NCCc2ccccc2)cc1)N1CCN(Cc2ccc3c(c2)OCO3)CC1 | -0.04%
CCCCC(=O)Nc1ccc(C(=O)Nc2ccc(OC)cc2[N+](=O)[O-])cc1 | 2.86%
Cc1cc(NS(C)(=O)=O)c(=O)n(Cc2cccc(F)c2)c1 | 0.35%
CCNc1cccc2c1C(=O)N(C)C2=O | 0.15%
COc1ccc(N2CCN(S(=O)(=O)Cc3ccccc3)CC2)cc1 | 0.08%
CC1=Nc2ccccc2/C1=C\c1nc(-c2ccc(C(F)(F)F)cc2)oc1O | -0.02%
C/C(=N\Nc1ccc([N+](=O)[O-])cc1[N+](=O)[O-])c1cccnc1 | 0.07%
